Sampled rows, rich in hits. Any-hit rate of the full collection: about 3%.
TRPC4 potent: allosteric potentiators of mouse TRPC4 channel; B-score at 10 µM; Q9QUQ5; 310,000 compounds, 0.42% hits; HEK293 TRPC4beta/mu-opioid, DAMGO EC20, Fluo-4 Ca2+ flux; stronger effect = higher value;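 active = B-score of calcium response area above 5 SD of library B-scores, with initial fluorescence ratio within 5 SD of library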;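 also: B-score of integrated fluorescence ratio over time as area under calcium response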
Target sequence (Q9QUQ5 whole entry, looked up): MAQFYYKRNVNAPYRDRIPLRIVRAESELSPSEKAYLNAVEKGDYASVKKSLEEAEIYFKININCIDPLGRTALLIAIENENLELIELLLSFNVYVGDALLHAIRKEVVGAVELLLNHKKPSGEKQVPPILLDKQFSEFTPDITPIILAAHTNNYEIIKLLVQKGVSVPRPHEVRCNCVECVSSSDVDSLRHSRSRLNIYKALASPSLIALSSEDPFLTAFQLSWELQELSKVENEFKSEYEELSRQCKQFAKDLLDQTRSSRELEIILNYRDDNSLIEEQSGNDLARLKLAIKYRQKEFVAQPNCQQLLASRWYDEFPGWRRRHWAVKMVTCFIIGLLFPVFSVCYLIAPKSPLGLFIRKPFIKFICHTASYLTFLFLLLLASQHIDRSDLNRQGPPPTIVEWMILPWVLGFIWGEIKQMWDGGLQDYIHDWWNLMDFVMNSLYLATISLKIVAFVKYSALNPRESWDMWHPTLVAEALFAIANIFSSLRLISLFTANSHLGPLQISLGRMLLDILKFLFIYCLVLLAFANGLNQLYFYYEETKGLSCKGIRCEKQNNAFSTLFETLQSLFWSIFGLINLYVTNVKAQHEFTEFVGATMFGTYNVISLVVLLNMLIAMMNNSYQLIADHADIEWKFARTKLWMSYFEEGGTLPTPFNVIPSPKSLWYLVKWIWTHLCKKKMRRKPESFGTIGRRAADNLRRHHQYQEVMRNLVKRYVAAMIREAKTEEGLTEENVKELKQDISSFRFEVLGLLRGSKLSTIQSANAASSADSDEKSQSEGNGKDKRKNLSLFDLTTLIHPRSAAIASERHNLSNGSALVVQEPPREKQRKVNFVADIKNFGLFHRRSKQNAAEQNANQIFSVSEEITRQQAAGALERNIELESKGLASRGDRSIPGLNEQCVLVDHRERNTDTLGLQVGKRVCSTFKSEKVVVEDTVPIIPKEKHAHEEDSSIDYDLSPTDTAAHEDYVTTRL
Kir21 inh: Kir2.1 (mouse) channel inhibition | HEK293-Kir2.1, FluxOR thallium flux fluorescence; stronger effect = lower value | B-score at 10 µM | 310,000 compounds, 0.85% hits | AID 1672;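 active = fluorescence ratio B-score at or below minus 3 SD of library scores, with starting-brightness B-score within 2 SD, cut at about -4.2 in these data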;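 also: channel flux triggered by added potassium and thallium sulfate stimulus; B-score of peak minus minimum fluorescence over baseline after thallium stimulus; more negative B-score means stronger Kir2.1 block with less thallium influx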
TRPC4 agonist: activators of mouse TRPC4 channel. 310,000 compounds, 0.49% hits. HEK293 TRPC4beta/mu-opioid, Fluo4 calcium fluorescence; stronger effect = higher value. AID 2237. B-score at 10 µM. Q9QUQ5;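 active = B-score above 5 SD of library B-scores, and initial fluorescence ratio not above library mean plus 5 SD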;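 also: positive B-score marks a calcium rise read as TRPC4 activation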
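Material: TRPC4beta and mu-opioid receptor HEK293 stable cells | Incubation: 45 min room-temperature Fluo4 loading, 110 s read | Detection: Kinetic Fluo4 calcium fluorescence | Measure: Integrated baseline-normalised fluorescence ratio, converted to per-well B score | Benchmarks: Low control buffer alone, high control maximal DAMGO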
TRPC6 act: activates the mouse TRPC6 cation channel. AID 2550. B-score at 10 µM. HEK293-TRPC6 membrane potential dye fluorescence; stronger effect = higher value. Q61143. 310,000 compounds, 0.13% hits;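 active = B-score of the integrated fluorescence ratio above library mean plus 3 SD, and starting fluorescence ratio within library mean plus 5 SD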;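 also: higher score means more depolarization so channel activation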
TRPC4 inh: TRPC4 (mouse) channel inhibition; Q9QUQ5; HEK293 TRPC4beta/mu-opioid, DAMGO-evoked Fluo4 calcium flux; stronger effect = lower value; B-score at 10 µM; 300,000 compounds, 0.39% hits; AID 2247;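 active = B-score over 3 SD under the library average, no early fluorescence shift, positive overall ratio signal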
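Material: HEK293 cells with stable TRPC4beta plus mu-opioid receptor expression; probe or stimulus: DAMGO in two steps, submaximal then maximal; technique: Fluo4 calcium fluorescence by kinetic imaging, 5 s 1 Hz baseline; measure: integrated fluorescence ratio relative to baseline, converted to per-well B score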
TRPC6 inh: blocks the mouse TRPC6 cation channel; Q61143; HEK293-TRPC6, membrane potential dye, ACh-evoked depolarization; stronger effect = lower value; B-score at 10 µM; 310,000 compounds, 1.1% hits;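 active = B-score under library mean minus 3 SD, initial fluorescence not abnormally high, positive integrated signal ratio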;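 also: B-score derived from integrated fluorescence ratio over the kinetic read; more negative B-score means stronger inhibition of depolarization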
HEK293 MPD ctr: counter-screen for TRPC6 modulators: effect in parental HEK293 cells | shares compounds with TRPC6 inh | membrane potential dye fluorescence | membrane potential signal change, % at 10 µM | 2,400 compounds, 51% hits | AID 488924;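 active = membrane potential signal moves up or down beyond 5 SD from buffer-only wells, on both duplicate plates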
HEK293 MPD ctr 2: second counter-screen for TRPC6 modulators: effect in parental HEK293 cells | shares compounds with TRPC6 inh | membrane potential dye fluorescence; after compound, maximal acetylcholine stimulation | inhibition, % at 10 µM | 2,400 compounds, 14% hits | AID 488926;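 active = membrane potential signal drops by more than 5 SD from the mean control signal, in both duplicate plates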;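 also: plate controls were acetylcholine ECmax control wells for no effect and buffer only wells for full effect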
TRPC4 ctr mod: selectivity of TRPC6 modulators against mouse TRPC4; shares compounds with TRPC6 inh; HEK293 TRPC4/mu-opioid, membrane potential fluorescence; percent change from control (negative = decrease, positive = increase), % at 10 µM; 2,400 compounds, 69% hits;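 active = membrane potential signal moved up or down beyond 5 SD of buffer control wells, in both duplicate plates, actives on both sides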;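 also: plate controls were assay buffer wells for no effect and DAMGO maximal-effect wells for full effect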
TRPC4/MOR inh 2: second check of whether TRPC6 modulators also affect mouse TRPC4; shares compounds with TRPC6 inh; HEK293 TRPC4/mu-opioid, membrane potential dye fluorescence; stimulated with maximal-effect DAMGO; inhibition, % at 10 µM; 2,400 compounds, 55% hits; AID 488928;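 active = drop in membrane potential signal beyond 5 SD of the control wells in both duplicate plates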;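 also: TRPC4 counter screen for TRPC6 hits run under conditions tuned for TRPC6 not TRPC4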
TRPC6 inh conf: confirmation of mouse TRPC6 inhibitors | shares compounds with TRPC6 inh | HEK293-TRPC6, membrane potential dye, ACh-evoked depolarization | inhibition, % at 10 µM | 3,300 compounds, 43% hits | AID 488960;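 active = fluorescence ratio falls more than 5 SD below the full-stimulation control mean, in both duplicate runs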;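 also: integrated fluorescence ratio of peak minus minimum over baseline after agonist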
TRPC6 act confirm: mouse TRPC6 activator confirmation | activation, % at 10 µM | 2,800 compounds, 11% hits | HEK293-TRPC6 membrane potential dye fluorescence, FDSS | shares compounds with TRPC6 inh;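 active = ratio signal rise beyond 5 SD above unstimulated control wells' mean, seen in both duplicate runs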;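 also: plate controls were buffer EC0 wells for no effect and acetylcholine ECmax response for full effect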
The depositor's hits bear a star; i = inactive; x = no result shown; + = active, no number; ! = not active in a repeat.

SMILES	TRPC4 potent	Kir21 inh	TRPC4 agonist	TRPC6 act	TRPC4 inh	TRPC6 inh	HEK293 MPD ctr	HEK293 MPD ctr 2	TRPC4 ctr mod	TRPC4/MOR inh 2	TRPC6 inh conf	TRPC6 act confirm
Cc1ccc(-c2nnn(CC(=O)N(CC3CCCO3)C(C(=O)NC3CCCCC3)c3ccc(F)cc3)n2)o1 (stereo not drawn)	i	-0.22	i	i	i	i	x	x	x	x	x	x
CCOC(=O)c1cc2[nH]c3ccccc3c2[n+](-c2ccc([N+](=O)[O-])cc2)c1C	i	0.36	i	i	i	-7.6*	-275.0%*	i	-49.5%*	56.0%*	60.0%*	i
COc1ccc2c(c1)c(C(=O)CN1CCN(Cc3ccccc3)CC1)c(C)n2C	i	-0.54	i	i	i	-5.34*	i	i	-14.5%*	59.5%*	i	i
CC(C)N1CC2=C(OC(N)=C(C#N)C2c2cccnc2)/C(=C/c2cccnc2)C1 (stereo not drawn)	i	0.03	i	i	i	-4.99*	91.0%*	i	i	i	i	i
Cc1cccc(NC2=C(NCCO)C(=O)c3ccccc3C2=O)c1	i	-0.04	i	i	i	-10.9*	-251.5%*	i	-49.5%*	65.5%*	52.5%*	i
COc1cc2c(cc1NC(=O)C(c1ccccc1)c1ccccc1)CCCC2	i	0.45	i	i	i	i	x	x	x	x	x	x
COc1ccc(CCn2c(=N)c(C(=O)NCC3CCCO3)cc3c(=O)n4ccccc4nc32)cc1 (stereo not drawn)	i	0.02	i	i	i	-5.8*	-82.5%*	i	-22.0%*	60.0%*	58.0%*	i
COc1ccccc1N1CCN(C(=O)CCc2nnc3ccc(N4CCC(C)CC4)nn23)CC1	i	0.13	i	i	i	i	x	x	x	x	x	x
Cc1cc(OCCn2ccnc2)ccc1C(C)C	i	-0.05	i	i	i	i	x	x	x	x	x	x
Cc1ccc(SCCNC(=S)Nc2cc(C)ccc2C)cc1	i	-2.18	i	i	i	i	x	x	x	x	x	x
Cc1ccc2nc(CSc3nnc(-c4ccco4)o3)cc(=O)n2c1	i	-0.68	i	i	i	-5.33*	i	i	i	i	i	x
CNc1ccccc1C(=O)OC(C)C(=O)Nc1ccc(Cl)cn1 (stereo not drawn)	i	0.23	i	i	i	i	x	x	x	x	x	x
COc1ccc(-c2nc3cc(C)ccn3c2NCC2CCCO2)cc1OC (stereo not drawn)	i	1.49	i	i	i	-6.91*	-223.0%*	80.5%*	-37.5%*	44.0%*	55.5%*	i
CS(=O)(=O)N1CCN(C(=O)C2c3ccccc3Oc3ccccc32)CC1	i	-0.57	i	i	i	-5.7*	i	i	18.0%*	i	42.5%*	x
COc1cc(/C=C(\C#N)c2nc3ccccc3o2)ccc1O	i	-6.87	78*	63*	i	i	+	i	290.0%*	i	i	361.5%*
C[n+]1c2n(c3ccccc31)N=C(c1ccccc1)CS2	i	0.49	i	i	i	-5.16*!	-159.0%*	i	-26.0%*	49.5%*	i	i
CC(=O)NNS(=O)(=O)c1ccc(-c2cc(C(F)(F)F)n(C)n2)s1	i	0.05	i	i	i	i	x	x	x	x	x	x
COc1ccc([C@H]2[C@H](C(=O)C(C)(C)C)N3N=Cc4ccccc4C3C23C(=O)OC(C)(C)OC3=O)cc1 (stereo partly drawn)	i	-0.63	i	i	i	-6.03*	i	i	9.0%*	i	i	i
COc1ccc(NC(=O)CS(=O)c2ccc(Br)cc2)cc1 (stereo not drawn)	i	-0.49	i	i	i	i	x	x	x	x	x	x
Cc1onc(-c2c(Cl)cccc2Cl)c1C(=O)N1CCc2ccccc21	i	1.43	i	i	i	-5.08*	i	i	12.5%*	i	i	i
COc1cc2ccccc2cc1C(=O)Nc1ccc(N2CCN(C)CC2)cc1	i	-3.29	i	i	i	-5.54*	i	i	-11.5%*	64.0%*	59.5%*	i
COc1ccc(CNC(=O)[C@H](CCSC)NC(=O)N2CCn3c2nc2ccccc23)cc1	i	-0.74	i	i	i	i	x	x	x	x	x	x
CC(C)c1ccc(NC(=O)CCc2ccccc2)cc1	i	-0.23	i	i	i	i	x	x	x	x	x	x
C/C=C(\C)CN1CCC(n2nccc2NC(=O)c2ccc3c(c2)OCO3)CC1	i	1.15	i	i	i	i	x	x	x	x	x	x
O=C(c1c[nH]c2ccccc12)N1CCN(Cc2ccccc2)CC1	i	-1.9	i	i	i	i	x	x	x	x	x	x
C=CCn1c(/N=C/c2ccc(N(C)C)cc2)nc2ccccc21	10*	-0.04	86*	21.8*	i	-6.61*	890.5%*	i	68.0%*	76.5%*	81.5%*	261.5%*
Cc1nnc(SCCOc2ccccc2)s1	i	0.86	i	i	i	i	x	x	x	x	x	x
N#CCCN(CCC#N)C(=O)c1ccc(Cl)cc1	i	-1.8	i	i	i	-14*	i	i	i	i	i	i
CCOC(=O)SC1=N/C(=C\c2ccc(N(C)C)cc2)C(=O)S1	i	-2.02	i	11.7*	i	-5.99*	i	i	12.5%*	i	i	i

Assay outcomes as filed in PubChem BioAssay.
